Laboratory results taken from ChEMBL document CHEMBL1149461, “Synthesis and structure-activity relationship studies of CD4 down-modulating cyclotriazadisulfonamide (CADA) analogues” (J Med Chem, 2006).

Tests used:
MT4 [1] = assay: Inhibition of CD4 antigen expression in MT4 cells; type: functional, cell-based; conditions: Homo sapiens
In short: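 MT-4 cells were labelled with FITC-conjugated anti-CD4 mAb to read surface CD4 by mean fluorescence intensity. IC50 is the concentration giving 50% loss of cell-surface CD4. Top concentrations tested were 15 or 75 µM. Where 50% reduction was not reached, the value is reported as a lower limit based on the highest concentration used.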

[2] = test system: Human immunodeficiency virus 1; assay: Antiviral activity against HIV1 NL4.3 in MT4 cells; type: functional, organism-based; conditions: Human immunodeficiency virus 1, NL4.3, MT4
MT4 [3] = assay: Cytotoxicity against MT4 cells; type: functional; conditions: Homo sapiens

Row | Compound | IC50 [2] | IC50 (MT4 [1]; read-out: IC50) | IC50 (MT4 [1]; read-out: Log IC50 (converted)) | CC50 (MT4 [3])
1 | C=C1CN(S(=O)(=O)c2ccc(Br)cc2)CCCN(C(=O)OCC)CCCN(S(=O)(=O)c2ccc(Br)cc2)C1 | – | 12.4 µM | 12.3 µM | 29 µM
2 | C=C1CN(S(=O)(=O)c2ccc(OC)cc2)CCCNCCCN(S(=O)(=O)c2ccc(OC)cc2)C1 | 6.3 µM | 5.3 µM | 5.25 µM | 43 µM
3 | C=C1CN(S(=O)(=O)c2ccc(C)cc2)CCCN(CC2CCCCC2)CCCN(S(=O)(=O)c2cccc3c(N(C)C)cccc23)C1 | 1.8 µM | 0.61 µM | 0.617 µM | 49 µM
4 | C=C1CN(S(=O)(=O)c2ccc(C)cc2)CCCN(Cc2ccccc2)CCCN(S(=O)(=O)c2cccc3c(N(C)C)cccc23)C1 | 9.5 µM | 1.3 µM | 1.29 µM | > 75 µM

Further compounds by falling IC50 [2], results first:

Row | IC50 [2] | Compound | IC50 (MT4 [1]; read-out: IC50) | IC50 (MT4 [1]; read-out: Log IC50 (converted)) | CC50 (MT4 [3])
5 | 0.63 µM | C=C1CN(S(=O)(=O)c2ccc(OC)cc2)CCCN(CCC(C)C)CCCN(S(=O)(=O)c2ccc(OC)cc2)C1 | 0.29 µM | 0.288 µM | 53 µM
6 | 0.62 µM | C=C1CN(S(=O)(=O)c2ccc(OC)cc2)CCCN(Cc2ccccc2)CCCN(S(=O)(=O)c2ccc(OC)cc2)C1 | 0.22 µM | 0.219 µM | 26 µM
